How the values were obtained:
Plasminogen = Plasminogen (Homo sapiens, UniProt P00747); assay: Inhibition of human plasmin using H-D-Val-Leu-LyspNA (S-2251) peptide as substrate assessed as reduction of enzyme hydrolytic activity
Procedure, shortened: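 Plasmin activity was measured with 0.3 mM S-2251 as substrate and read as absorbance at 405 nm. IC50 is the inhibitor concentration cutting absorbance by 50% compared with the inhibitor-free control under the same conditions.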

Plasma kallikrein = Plasma kallikrein (Homo sapiens, UniProt P03952); assay: Inhibition of human plasma kallikerin using H-D-Phe-Pro-Arg-pNA (S-2302) peptide as substrate assessed as reduction of enzyme hydrolytic activity
Procedure, shortened: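 Plasma kallikrein activity on synthetic peptide substrate S-2302 at 0.2 mM, with and without inhibitor. Hydrolysis followed as absorbance at 405 nm. IC50 is the inhibitor concentration giving a 50% drop in absorbance compared with the uninhibited control under the same conditions.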

[1] = target: Urokinase-type plasminogen activator (Homo sapiens, UniProt P00749); assay: Inhibition of human plasma urokinase using Glu-Gly-Arg-pNA (S-2444) peptide as substrate assessed as reduction of enzyme hydrolytic activity
Procedure, shortened: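 Urokinase hydrolysis of S-2444 at 0.1 mM, monitored by absorbance at 405 nm. IC50 defined as the inhibitor concentration that lowers absorbance by 50% compared with enzyme run under the same conditions without inhibitor.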

Chain of Plasminogen (P00747 97-580 limits assumed): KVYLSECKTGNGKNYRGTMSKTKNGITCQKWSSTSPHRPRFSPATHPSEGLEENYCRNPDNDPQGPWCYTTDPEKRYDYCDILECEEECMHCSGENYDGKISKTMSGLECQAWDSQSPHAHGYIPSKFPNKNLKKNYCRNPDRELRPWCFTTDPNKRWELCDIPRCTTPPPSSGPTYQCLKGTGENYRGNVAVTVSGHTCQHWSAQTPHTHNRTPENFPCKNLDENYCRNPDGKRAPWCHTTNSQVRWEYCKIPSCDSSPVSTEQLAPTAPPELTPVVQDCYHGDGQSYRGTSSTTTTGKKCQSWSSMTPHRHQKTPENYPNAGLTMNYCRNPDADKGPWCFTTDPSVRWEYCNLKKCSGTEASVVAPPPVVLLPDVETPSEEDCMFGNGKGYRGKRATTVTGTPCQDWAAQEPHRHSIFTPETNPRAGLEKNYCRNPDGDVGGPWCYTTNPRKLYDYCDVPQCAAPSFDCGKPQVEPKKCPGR
Chain of Plasminogen (P00747 581-810 limits assumed): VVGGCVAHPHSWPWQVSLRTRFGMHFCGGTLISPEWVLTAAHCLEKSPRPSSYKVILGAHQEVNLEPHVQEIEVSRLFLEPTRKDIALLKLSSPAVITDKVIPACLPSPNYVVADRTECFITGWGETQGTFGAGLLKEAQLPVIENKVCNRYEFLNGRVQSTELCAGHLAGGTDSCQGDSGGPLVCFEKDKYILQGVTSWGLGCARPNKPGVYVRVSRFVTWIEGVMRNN
Chain of Plasma kallikrein (P03952 20-390 limits assumed): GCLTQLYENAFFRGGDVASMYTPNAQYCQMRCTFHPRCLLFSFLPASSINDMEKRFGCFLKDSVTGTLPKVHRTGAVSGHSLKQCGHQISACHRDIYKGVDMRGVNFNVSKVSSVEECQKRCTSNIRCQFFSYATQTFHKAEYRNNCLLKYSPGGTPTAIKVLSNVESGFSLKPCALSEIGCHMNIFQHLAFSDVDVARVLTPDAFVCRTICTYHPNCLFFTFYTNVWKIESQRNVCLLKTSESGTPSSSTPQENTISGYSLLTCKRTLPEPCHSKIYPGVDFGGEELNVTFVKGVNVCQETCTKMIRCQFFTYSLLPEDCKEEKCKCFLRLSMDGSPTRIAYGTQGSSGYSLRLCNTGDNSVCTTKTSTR
Chain of Plasma kallikrein (P03952 391-638 limits assumed): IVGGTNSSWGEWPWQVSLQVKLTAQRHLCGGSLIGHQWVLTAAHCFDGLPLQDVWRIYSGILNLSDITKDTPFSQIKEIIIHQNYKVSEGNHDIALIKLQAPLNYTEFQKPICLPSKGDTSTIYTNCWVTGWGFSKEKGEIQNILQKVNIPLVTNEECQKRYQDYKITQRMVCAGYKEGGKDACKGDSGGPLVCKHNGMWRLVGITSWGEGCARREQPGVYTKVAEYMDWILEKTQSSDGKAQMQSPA

IC50 (Plasminogen) [µM] | IC50 (Plasma kallikrein) [µM] | IC50 [1] [µM] | Compound
130 | 740 | > 1000 | Cn1c(CN2C(=O)CN(c3ccc(F)cc3)C2=O)cc2cnc(C(=O)N[C@H](C#N)CCCCN)nc21
180 | > 1000 | > 1000 | COc1ccc(N2CC(=O)N(Cc3cc4cnc(C(=O)N[C@H](C#N)CCCCN)nc4n3C)C2=O)cc1
330 | > 1000 | > 1000 | CCCc1ccc(N2CC(=O)N(Cc3cc4cnc(C(=O)N[C@H](C#N)CCCCN)nc4n3C)C2=O)cc1
260 | > 1000 | > 400 | Cn1c(CN2C(=O)CN(c3ccc(S(N)(=O)=O)cc3)C2=O)cc2cnc(C(=O)N[C@H](C#N)CCCCN)nc21
160 | > 1000 | > 1000 | Cn1c(CN2C(=O)CN(c3ccc(C(N)=O)cc3)C2=O)cc2cnc(C(=O)N[C@H](C#N)CCCCN)nc21
210 | > 1000 | > 1000 | Cn1c(CN2C(=O)CN(c3ccc(C#N)cc3)C2=O)cc2cnc(C(=O)N[C@H](C#N)CCCCN)nc21
220 | > 1000 | > 1000 | Cn1c(CN2C(=O)CN(c3cccc(S(N)(=O)=O)c3)C2=O)cc2cnc(C(=O)N[C@H](C#N)CCCCN)nc21
400 | > 1000 | > 1000 | Cn1c(CN2C(=O)CN(c3ccc(OCC(N)=O)cc3)C2=O)cc2cnc(C(=O)N[C@H](C#N)CCCCN)nc21

Second part, the compound before the results:

Compound | IC50 (Plasminogen) [µM] | IC50 (Plasma kallikrein) [µM] | IC50 [1] [µM]
Cn1c(CN2C(=O)CN(c3ccc(OCc4ccncc4)c(C(N)=O)c3)C2=O)cc2cnc(C(=O)N[C@H](C#N)CCCCN)nc21 | 170 | > 1000 | > 1000
Cn1c(CN2CC(=O)N(c3ccc(Oc4ccccc4)cc3)CC2=O)cc2cnc(C(=O)N[C@H](C#N)CCCCN)nc21 | 960 | > 1000 | > 1000
CN1CC(=O)N(Cc2cc3cnc(C(=O)N[C@H](C#N)CCCCN)nc3n2C)C1=O | > 1000 | > 1000 | > 1000
Cn1c(CN2C(=O)CN(c3cccc(C(N)=O)c3)C2=O)cc2cnc(C(=O)N[C@H](C#N)CCCCN)nc21 | 100 | > 1000 | > 1000
Cn1c(CN2C(=O)CN(c3cccc(C#N)c3)C2=O)cc2cnc(C(=O)N[C@H](C#N)CCCCN)nc21 | 220 | > 1000 | > 1000
CC(=O)COc1ccc(N2CC(=O)N(Cc3cc4cnc(C(=O)N[C@H](C#N)CCCCN)nc4n3C)C2=O)cc1 | 250 | > 1000 | > 1000
Cn1c(CN2C(=O)CN(c3ccc(OCC#N)cc3)C2=O)cc2cnc(C(=O)N[C@H](C#N)CCCCN)nc21 | 130 | > 1000 | > 1000
Cn1c(CN2C(=O)CN(c3ccc(Oc4ccccc4)cc3)C2=O)cc2cnc(C(=O)N[C@H](C#N)CCCCN)nc21 | 51 | > 1000 | > 400
COc1ccc(Oc2ccc(N3CC(=O)N(Cc4cc5cnc(C(=O)N[C@H](C#N)CCCCN)nc5n4C)C3=O)cc2)cc1 | 64 | > 1000 | > 400
Cn1c(CN2C(=O)CN(c3ccc(OCc4ccncc4)cc3)C2=O)cc2cnc(C(=O)N[C@H](C#N)CCCCN)nc21 | 87 | > 1000 | > 1000
Cn1c(CN2C(=O)CN(c3ccc(Oc4ccc5ncccc5c4)cc3)C2=O)cc2cnc(C(=O)N[C@H](C#N)CCCCN)nc21 | > 250 | > 1000 | > 400
Cn1c(CN2C(=O)CN(c3ccc(Oc4ccccc4C(N)=O)cc3)C2=O)cc2cnc(C(=O)N[C@H](C#N)CCCCN)nc21 | 99 | > 1000 | > 1000
Cn1c(CN2C(=O)CN(c3ccc(Oc4ccccc4)c(C(N)=O)c3)C2=O)cc2cnc(C(=O)N[C@H](C#N)CCCCN)nc21 | 510 | > 1000 | > 1000
